# Source: ChEMBL document CHEMBL4052828, “Discovery of 4-((7H-Pyrrolo[2,3-d]pyrimidin-4-yl)amino)-N-(4-((4-methylpiperazin-1-yl)methyl)phenyl)-1H-pyrazole-3-carboxamide (FN-1501), an FLT3- and CDK-Kinase Inhibitor with Potentially High Efficiency against Acute Myelocytic Leukemia” (J Med Chem, 2018)
# Activity calls are given as the source filed them. The rule behind the calls is not given here.
# Legend:
# MV4-11 [1] = assay: Antitumor activity against human MV4-11 cells xenografted in nu/nu mouse assessed as tumor growth inhibition at 50 mg/kg, iv qd measured on day 21 relative to vehicle-treated control; format: functional; settings: MV4-11, iv, 504 h, read-out: TGI
# In short: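 Female nu/nu mice bearing MV4-11 xenografts; dosing began once tumors reached 200 mm3. Given iv once daily for 21 days, with a vehicle-only group. Body weight and tumor size tracked relative to initial values, set as 100%. Tumors weighed at the end of the 22-day treatment period.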
# [2] = target: Receptor-type tyrosine-protein kinase FLT3 (Homo sapiens) (UniProt P36888); settings: 1 uM
# MV4-11 [3] = assay: Growth inhibition of human MV4-11 cells after 72 hrs by CellTiter-Glo assay; format: functional, cell-based; settings: MV4-11, 72 h
# In short: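 MV4-11 cells grown in IMDM with 10% FBS, 2% L-glutamine and 1% pen/strep at 37 °C, 5% CO2. Seeded at 10000 cells/well and exposed to compound at various concentrations for 72 h. Viability read by CellTiter-Glo luminescence.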
# MV4-11 [4] = assay: Induction of apoptosis in human MV4-11 cells assessed as late apoptotic cells at 2 uM after 24 hrs by annexin V-FITC/propidium iodide staining-based flow cytometric method (reference value: 2.54%); format: functional
# MV4-11 [5] = assay: Cell cycle arrest in human MV4-11 cells assessed as accumulation at G0/G1 phase at 0.2 uM after 24 hrs by propidium iodide/BrdU staining-based flow cytometric method; format: functional
# In short: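 Cells treated with compound for 24 h, then fixed. Double-stained with propidium iodide and BrdU for flow cytometric analysis of cell cycle distribution.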
# MV4-11 [6] = assay: Induction of apoptosis in human MV4-11 cells assessed as early apoptotic cells at 2 uM after 24 hrs by annexin V-FITC/propidium iodide staining-based flow cytometric method (reference value: 3.54%); format: functional
# [7] = target: Receptor-type tyrosine-protein kinase FLT3 (Homo sapiens) (UniProt P36888); settings: 1 uM; remark: listed apart in the source
# [8] = target: Receptor-type tyrosine-protein kinase FLT3 (Homo sapiens) (UniProt P36888); settings: 1 uM; remark: listed apart in the source
# [9] = target: Receptor-type tyrosine-protein kinase FLT3 (Homo sapiens) (UniProt P36888); settings: 1 uM; remark: listed apart in the source
# MGC-803 = assay: Growth inhibition of human MGC803 cells after 72 hrs by CellTiter-Glo assay; format: functional; settings: MGC-803, 72 h
# RS4-11 = assay: Growth inhibition of human RS4:11 cells after 72 hrs by CellTiter-Glo assay; format: functional; settings: RS4-11, 72 h
# HCT-116 = assay: Growth inhibition of human HCT116 cells after 72 hrs by CellTiter-Glo assay; format: functional; settings: HCT-116, 72 h
# NCI-H82 = assay: Growth inhibition of human NCI-H82 cells after 72 hrs by CellTiter-Glo assay; format: functional; settings: NCI-H82, 72 h
# CDK2/Cyclin A1 = CDK2/Cyclin A1 (Homo sapiens, UniProt P24941); assay: Inhibition of human CDK2/Cyclin A1 using histone H1 as substrate preincubated for 20 mins followed by [gamma-33P]-ATP addition measure after 120 mins by filter binding method; format: protein-complex assay
# In short: (§1)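 Compound preincubated with kinase 20 min at room temperature. Filter-binding read-out, curve-fitted IC50; mean ± SD of three independent experiments.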
# [10] = target: T1, Receptor-type tyrosine-protein kinase FLT3 (Homo sapiens, UniProt P36888); assay: Inhibition of human FLT3 using EAIYAAPFAKKK as substrate preincubated for 20 mins followed by [gamma-33P]-ATP addition measure after 120 mins by filter binding method; in short: as §1
# T1 sequence (P36888 whole entry): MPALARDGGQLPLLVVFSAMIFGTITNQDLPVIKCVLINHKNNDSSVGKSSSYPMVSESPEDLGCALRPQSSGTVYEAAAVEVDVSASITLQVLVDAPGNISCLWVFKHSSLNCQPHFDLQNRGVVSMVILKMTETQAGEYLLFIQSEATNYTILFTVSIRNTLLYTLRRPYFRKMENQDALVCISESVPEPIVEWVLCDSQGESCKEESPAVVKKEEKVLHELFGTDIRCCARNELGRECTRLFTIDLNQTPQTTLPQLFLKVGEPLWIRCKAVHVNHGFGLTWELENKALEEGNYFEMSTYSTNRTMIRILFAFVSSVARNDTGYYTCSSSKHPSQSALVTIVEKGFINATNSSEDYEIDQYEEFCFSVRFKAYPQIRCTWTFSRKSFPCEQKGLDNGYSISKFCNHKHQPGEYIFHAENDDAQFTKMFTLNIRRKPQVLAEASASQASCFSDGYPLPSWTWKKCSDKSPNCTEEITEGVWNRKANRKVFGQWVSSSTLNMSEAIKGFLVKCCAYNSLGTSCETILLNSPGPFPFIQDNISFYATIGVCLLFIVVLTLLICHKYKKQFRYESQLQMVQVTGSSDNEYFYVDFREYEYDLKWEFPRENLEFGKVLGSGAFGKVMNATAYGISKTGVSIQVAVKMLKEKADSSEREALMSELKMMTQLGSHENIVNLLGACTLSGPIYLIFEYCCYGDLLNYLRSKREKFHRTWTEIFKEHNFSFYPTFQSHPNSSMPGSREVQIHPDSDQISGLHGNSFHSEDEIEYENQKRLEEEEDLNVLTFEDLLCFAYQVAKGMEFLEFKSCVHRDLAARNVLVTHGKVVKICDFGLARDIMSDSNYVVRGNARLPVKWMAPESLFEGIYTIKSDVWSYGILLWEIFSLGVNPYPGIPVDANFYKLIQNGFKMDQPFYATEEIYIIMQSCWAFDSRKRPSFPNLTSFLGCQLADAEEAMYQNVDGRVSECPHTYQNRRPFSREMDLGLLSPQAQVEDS
# [11] = target: ALK tyrosine kinase receptor (Homo sapiens, UniProt Q9UM73); assay: Inhibition of human ALK using poly[Glu:Tyr] (4:1) as substrate preincubated for 20 mins followed by [gamma-33P]-ATP addition measure after 120 mins by filter binding method
# In short: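 Compound in DMSO was added to the kinase mixture for 20 min at room temperature. The reaction was started with 10 μM [γ-33P]ATP and run 120 min at 25 °C.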
# MCF7 = assay: Growth inhibition of human MCF7 cells after 72 hrs by CellTiter-Glo assay; format: functional; settings: MCF7, 72 h
# CDK6/cyclin D1 = CDK6/cyclin D1 (Homo sapiens, UniProt Q00534); assay: Inhibition of human CDK6/Cyclin D1 using RB protein as substrate preincubated for 20 mins followed by [gamma-33P]-ATP addition measure after 120 mins by filter binding method; format: protein-complex assay
# In short: (§2)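 Compound preincubated with kinase 20 min at room temperature. Reaction started with 10 μM [γ-33P]ATP and run 120 min at 25°C. Filter-binding read-out, curve-fitted IC50; mean ± SD of three independent experiments.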
# [12] = target: Cyclin-dependent kinase 4/cyclin D1 (Homo sapiens, UniProt P11802); assay: Inhibition of human CDK4/Cyclin D1 using RB protein as substrate preincubated for 20 mins followed by [gamma-33P]-ATP addition measure after 120 mins by filter binding method; format: protein-complex assay; in short: as §2
# Chain of Cyclin-dependent kinase 4/cyclin D1 (P11802 whole entry): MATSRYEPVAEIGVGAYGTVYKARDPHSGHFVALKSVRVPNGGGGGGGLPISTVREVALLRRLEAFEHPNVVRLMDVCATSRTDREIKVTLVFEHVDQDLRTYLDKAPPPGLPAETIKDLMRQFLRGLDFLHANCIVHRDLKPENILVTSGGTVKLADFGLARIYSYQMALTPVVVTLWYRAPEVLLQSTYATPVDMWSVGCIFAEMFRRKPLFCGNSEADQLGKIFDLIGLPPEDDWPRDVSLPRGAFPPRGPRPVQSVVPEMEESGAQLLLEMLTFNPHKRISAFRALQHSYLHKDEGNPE
# Chain of Cyclin-dependent kinase 4/cyclin D1 (P24385 whole entry, further chain): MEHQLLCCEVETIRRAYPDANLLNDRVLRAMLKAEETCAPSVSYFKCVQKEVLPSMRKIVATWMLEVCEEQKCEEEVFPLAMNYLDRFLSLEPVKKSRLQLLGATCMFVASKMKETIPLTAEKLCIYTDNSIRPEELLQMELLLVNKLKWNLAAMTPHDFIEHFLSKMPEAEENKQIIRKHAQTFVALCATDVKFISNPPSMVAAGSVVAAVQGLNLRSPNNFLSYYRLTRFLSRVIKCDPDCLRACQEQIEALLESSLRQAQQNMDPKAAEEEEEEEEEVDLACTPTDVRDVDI
# Chain of ALK tyrosine kinase receptor (Q9UM73 whole entry): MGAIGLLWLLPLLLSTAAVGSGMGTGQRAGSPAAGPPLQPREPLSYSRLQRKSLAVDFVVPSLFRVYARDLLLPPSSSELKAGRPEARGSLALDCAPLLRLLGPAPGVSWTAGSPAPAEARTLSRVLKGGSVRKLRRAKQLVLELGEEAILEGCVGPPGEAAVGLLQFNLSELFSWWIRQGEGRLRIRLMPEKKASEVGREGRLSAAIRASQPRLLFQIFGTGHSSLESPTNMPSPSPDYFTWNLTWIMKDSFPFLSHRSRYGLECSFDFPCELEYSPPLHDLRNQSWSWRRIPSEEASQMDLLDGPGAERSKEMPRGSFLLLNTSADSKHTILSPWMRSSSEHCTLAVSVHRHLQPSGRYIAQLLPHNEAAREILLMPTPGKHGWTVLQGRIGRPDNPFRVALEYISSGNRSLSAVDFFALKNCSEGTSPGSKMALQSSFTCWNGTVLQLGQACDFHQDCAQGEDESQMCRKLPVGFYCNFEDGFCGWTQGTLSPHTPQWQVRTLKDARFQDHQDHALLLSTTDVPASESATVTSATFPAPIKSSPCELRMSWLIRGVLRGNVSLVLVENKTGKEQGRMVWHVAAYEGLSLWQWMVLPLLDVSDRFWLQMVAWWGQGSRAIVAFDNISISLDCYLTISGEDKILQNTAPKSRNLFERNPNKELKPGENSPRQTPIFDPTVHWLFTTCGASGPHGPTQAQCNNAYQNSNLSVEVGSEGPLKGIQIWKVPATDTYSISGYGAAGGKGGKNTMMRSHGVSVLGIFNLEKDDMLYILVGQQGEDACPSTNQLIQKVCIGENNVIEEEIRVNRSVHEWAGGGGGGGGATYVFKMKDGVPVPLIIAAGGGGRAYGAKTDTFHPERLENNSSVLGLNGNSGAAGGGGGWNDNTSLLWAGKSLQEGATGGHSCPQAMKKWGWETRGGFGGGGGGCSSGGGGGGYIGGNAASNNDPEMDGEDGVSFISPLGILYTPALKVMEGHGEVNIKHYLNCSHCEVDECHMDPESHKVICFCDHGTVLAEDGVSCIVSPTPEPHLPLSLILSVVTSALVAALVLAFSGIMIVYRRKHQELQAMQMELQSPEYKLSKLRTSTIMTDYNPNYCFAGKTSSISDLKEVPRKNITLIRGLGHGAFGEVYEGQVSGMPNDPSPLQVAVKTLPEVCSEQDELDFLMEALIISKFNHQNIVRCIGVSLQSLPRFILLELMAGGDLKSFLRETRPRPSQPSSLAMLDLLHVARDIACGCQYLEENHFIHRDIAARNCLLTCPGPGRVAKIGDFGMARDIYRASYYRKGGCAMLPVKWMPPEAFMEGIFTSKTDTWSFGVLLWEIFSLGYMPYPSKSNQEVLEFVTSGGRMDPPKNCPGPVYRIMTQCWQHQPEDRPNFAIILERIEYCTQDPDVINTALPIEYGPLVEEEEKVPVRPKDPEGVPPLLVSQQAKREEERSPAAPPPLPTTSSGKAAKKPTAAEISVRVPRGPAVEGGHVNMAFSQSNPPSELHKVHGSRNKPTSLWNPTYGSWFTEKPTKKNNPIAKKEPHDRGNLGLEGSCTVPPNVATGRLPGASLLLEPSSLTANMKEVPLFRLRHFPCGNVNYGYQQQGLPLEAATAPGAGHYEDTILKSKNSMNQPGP
# Chain of CDK6/cyclin D1 (P24385 whole entry): as the sequence (P24385 whole entry, further chain) above
# Chain of CDK6/cyclin D1 (Q00534 whole entry): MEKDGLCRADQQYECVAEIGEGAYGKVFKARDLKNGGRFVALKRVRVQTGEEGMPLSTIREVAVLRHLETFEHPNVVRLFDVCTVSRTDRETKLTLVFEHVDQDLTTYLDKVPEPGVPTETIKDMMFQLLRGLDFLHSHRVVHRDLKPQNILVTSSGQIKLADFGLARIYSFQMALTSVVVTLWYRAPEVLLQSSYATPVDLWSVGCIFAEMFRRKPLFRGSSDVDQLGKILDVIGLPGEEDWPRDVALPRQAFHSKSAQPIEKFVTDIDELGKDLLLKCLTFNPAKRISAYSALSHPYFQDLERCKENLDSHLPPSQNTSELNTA
Structure (SMILES),inhibition in vivo at 50 mg/kg (MV4-11 [1]),inhibition [2],IC50 (MV4-11 [3]),Activity (MV4-11 [4]),Activity (MV4-11 [5]),Activity (MV4-11 [6]),inhibition [7],inhibition [8],inhibition [9],GI50 (MGC-803),GI50 (RS4-11),GI50 (HCT-116),GI50 (NCI-H82),IC50 (CDK2/Cyclin A1),IC50 [10],IC50 [11],GI50 (MCF7),IC50 (CDK6/cyclin D1),IC50 [12]
Nc1ccn([C@@H]2O[C@H](CO)[C@@H](O)[C@@H]2O)c(=O)n1 [CYTARABINE],61.9%,,,,,,,,,,,,,,,,,,
CNC(=O)c1cc(Oc2ccc(NC(=O)Nc3ccc(Cl)c(C(F)(F)F)c3)cc2)ccn1 [SORAFENIB],,Active,4 nM,23.97%,Active,51.35%,Active,Active,Active,,,,,,,,,,
CN1CCN(Cc2ccc(NC(=O)c3n[nH]cc3Nc3ncnc4sccc34)cc2)CC1,,,19 nM,,,,,,,160 nM,130 nM,370 nM,170 nM,5.85 to 9.47 nM,0.438 to 0.6 nM,94.1 nM,620 nM,4.24 to 4.5 nM,3.33 to 5.57 nM
